# “Also recorded” adds a separate entry of the source. Where two headings read alike, the source gives them in different places.
# Experiments:
# NDM-1 [1] = molecular target: T1, NDM-1 (Klebsiella pneumoniae, UniProt C7C422); assay: NDM-1 IC50, fluorescent fluorocillin assay; type: biochemical
# MMP-2 = molecular target: T2, MMP-2 (Homo sapiens, UniProt P08253); assay: MMP-2 inhibition, OmniMMP fluorogenic substrate; type: biochemical; settings: at 10 μM
# T2 sequence (P08253 110-660): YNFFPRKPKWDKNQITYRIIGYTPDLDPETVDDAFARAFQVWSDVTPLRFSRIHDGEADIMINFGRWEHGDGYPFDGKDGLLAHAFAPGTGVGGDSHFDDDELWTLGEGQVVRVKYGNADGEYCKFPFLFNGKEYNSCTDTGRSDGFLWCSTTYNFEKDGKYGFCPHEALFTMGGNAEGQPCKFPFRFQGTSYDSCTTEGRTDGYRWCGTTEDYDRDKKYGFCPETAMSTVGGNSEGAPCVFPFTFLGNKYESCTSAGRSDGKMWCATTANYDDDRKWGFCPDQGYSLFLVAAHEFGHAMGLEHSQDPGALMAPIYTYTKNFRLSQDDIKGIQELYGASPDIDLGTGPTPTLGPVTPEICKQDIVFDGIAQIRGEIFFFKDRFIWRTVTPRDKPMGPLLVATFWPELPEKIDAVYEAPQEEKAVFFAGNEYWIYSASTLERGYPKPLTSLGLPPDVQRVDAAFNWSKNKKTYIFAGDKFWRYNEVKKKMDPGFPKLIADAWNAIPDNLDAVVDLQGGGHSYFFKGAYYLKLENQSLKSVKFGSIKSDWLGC
# How it was run: (§1)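 Human recombinant MMP-2 (1.16 U/well) or MMP-12 (0.007 U/well) was preincubated with test compound (1 mM–5 μM range) for 30 min at 37 °C in 50 mM HEPES, 10 mM CaCl2, 0.05% Brij-35, pH 7.5. The reaction was started with 4 μM OmniMMP substrate (Mca-Pro-Leu-Gly-Leu-Dpa-Ala-Arg-NH2), and the fluorescence increase was monitored over 20 min (ex 320/em 400 nm). No-inhibitor wells were set to 100% and 200 μM NSA to 0%; run in triplicate.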
# MMP-12 = MMP-12 (Homo sapiens, UniProt P39900); assay: MMP-12 inhibition, OmniMMP fluorogenic substrate; type: biochemical; settings: at 10 μM
# Chain of MMP-12 (P39900 106-470): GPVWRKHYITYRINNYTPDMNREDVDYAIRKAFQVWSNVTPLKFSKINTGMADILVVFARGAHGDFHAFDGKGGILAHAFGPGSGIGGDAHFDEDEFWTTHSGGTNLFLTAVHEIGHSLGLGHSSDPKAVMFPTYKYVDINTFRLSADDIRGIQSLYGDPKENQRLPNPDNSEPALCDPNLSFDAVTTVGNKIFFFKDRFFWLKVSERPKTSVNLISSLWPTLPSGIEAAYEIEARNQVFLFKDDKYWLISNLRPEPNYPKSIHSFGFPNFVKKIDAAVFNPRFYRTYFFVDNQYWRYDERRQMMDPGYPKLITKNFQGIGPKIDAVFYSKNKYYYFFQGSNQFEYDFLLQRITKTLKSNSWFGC
# How it was run: as §1
# HDAC-1 = HDAC-1 (Homo sapiens, UniProt Q13547); assay: HDAC-1 inhibition, fluorescence assay; type: biochemical; settings: at 10 μM
# Chain of HDAC-1 (Q13547 whole entry): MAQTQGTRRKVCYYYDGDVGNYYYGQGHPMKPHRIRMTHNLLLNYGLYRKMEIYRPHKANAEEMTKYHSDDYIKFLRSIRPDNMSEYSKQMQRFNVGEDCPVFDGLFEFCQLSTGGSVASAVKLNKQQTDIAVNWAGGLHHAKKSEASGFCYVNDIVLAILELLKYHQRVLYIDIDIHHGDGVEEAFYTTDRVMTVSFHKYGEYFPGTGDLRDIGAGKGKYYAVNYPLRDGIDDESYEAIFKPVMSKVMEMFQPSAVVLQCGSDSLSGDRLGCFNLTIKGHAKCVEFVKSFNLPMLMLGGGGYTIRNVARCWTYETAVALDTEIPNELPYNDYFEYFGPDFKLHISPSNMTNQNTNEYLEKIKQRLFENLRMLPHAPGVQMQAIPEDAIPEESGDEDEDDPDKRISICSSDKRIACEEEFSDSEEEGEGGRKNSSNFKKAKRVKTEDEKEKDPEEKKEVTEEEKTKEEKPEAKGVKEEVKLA
# How it was run: (§2)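 After 5 min preincubation, 20 μM HDAC substrate 3 was added for 30 min at 37 °C, then developer for 15 min at room temperature. Fluorescence ex 360/em 460 nm was read. No-inhibitor wells were set to 100% and 200 μM SAHA to 0%; run in triplicate.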
# HDAC-6 = molecular target: T3, HDAC-6 (Homo sapiens, UniProt Q9UBN7); assay: HDAC-6 inhibition, fluorescence assay; type: biochemical; settings: at 10 μM
# T3 sequence (Q9UBN7 1-1215): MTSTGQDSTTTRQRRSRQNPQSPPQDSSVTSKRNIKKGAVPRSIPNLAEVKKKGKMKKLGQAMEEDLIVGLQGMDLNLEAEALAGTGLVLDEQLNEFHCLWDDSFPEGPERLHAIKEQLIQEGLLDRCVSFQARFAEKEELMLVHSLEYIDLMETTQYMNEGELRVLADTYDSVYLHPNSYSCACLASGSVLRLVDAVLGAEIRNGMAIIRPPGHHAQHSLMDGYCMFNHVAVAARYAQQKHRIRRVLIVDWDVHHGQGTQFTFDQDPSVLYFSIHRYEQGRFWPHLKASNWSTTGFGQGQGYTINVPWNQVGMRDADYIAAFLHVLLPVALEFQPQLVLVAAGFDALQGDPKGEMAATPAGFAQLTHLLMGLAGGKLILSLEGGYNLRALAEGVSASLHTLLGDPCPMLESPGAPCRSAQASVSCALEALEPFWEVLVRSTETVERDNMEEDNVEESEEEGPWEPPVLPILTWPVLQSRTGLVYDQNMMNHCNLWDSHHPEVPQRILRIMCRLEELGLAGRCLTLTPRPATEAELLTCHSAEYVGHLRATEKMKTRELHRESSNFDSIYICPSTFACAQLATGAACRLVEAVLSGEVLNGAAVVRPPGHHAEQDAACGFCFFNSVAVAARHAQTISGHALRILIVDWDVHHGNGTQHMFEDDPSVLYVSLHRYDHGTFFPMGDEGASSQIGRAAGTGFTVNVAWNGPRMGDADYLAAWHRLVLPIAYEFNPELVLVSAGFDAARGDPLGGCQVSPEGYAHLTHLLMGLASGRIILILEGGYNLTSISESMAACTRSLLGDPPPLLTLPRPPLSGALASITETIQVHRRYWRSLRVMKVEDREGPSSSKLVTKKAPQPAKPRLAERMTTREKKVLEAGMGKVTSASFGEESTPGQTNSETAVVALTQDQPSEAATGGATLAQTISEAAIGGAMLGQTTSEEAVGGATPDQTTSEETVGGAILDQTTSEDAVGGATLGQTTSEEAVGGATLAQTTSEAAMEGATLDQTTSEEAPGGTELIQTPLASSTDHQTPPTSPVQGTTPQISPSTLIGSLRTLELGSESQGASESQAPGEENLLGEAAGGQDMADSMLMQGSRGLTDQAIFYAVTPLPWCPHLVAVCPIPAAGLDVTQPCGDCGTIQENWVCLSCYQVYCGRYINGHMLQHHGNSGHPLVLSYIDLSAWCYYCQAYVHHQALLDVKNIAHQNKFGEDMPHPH
# How it was run: as §2
# [2] = molecular target: Human carbonic anhydrase II (Homo sapiens, UniProt P00918); assay: hCAII inhibition, p-nitrophenyl acetate assay; type: biochemical
# How it was run: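 Esterase activity was started with 500 μM p-nitrophenyl acetate and followed at 405 nm for 15 min. No-inhibitor wells were set to 100% and 50 μM benzene sulfonamide to 0%; run in triplicate.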
# [3] = system: Zn(II)-dependent metalloenzymes (HDACs, MMPs, CAs); assay: Panel of Zn; type: biochemical; settings: 50 – 100 μM; data not shown
# NDM-1 [4] = molecular target: T1, NDM-1; assay: NDM-1 IC50 variation with exogenous Zn; type: biochemical; settings: Figure S3
# NDM-1 [5] = molecular target: T1, NDM-1; settings: for Zn(II) content of NDM-1 after incubation and dialysis: NDM-1 8 μM, 50 mM HEPES pH 7.5
# NDM-1 [6] = molecular target: T1, NDM-1; type: binding; settings: 2 μM NDM-1, up to 32 μM compound
# [7] = system: E. coli and K. pneumoniae clinical isolates expressing blaNDM-1; assay: organism not typed; type: cell-based
# HEK293 cells = assay: Cytotoxicity assay; type: cell-based, human; settings: concentrations relevant to the MIC studies; 4 and 24 h
# [8] = Control titration of L-tryptophan fluorescence; settings: 2 μM L-tryptophan
# [9] = system: clinical E. coli isolates expressing blaNDM-1; assay: microbe, parasite or virus in culture; type: cell-based; settings: Escherichia coli
# [10] = system: clinical K. pneumoniae isolates expressing blaNDM-1; assay: microbe, parasite or virus in culture; type: cell-based; settings: Klebsiella pneumoniae
# T1 sequence (C7C422 29-270 limits assumed): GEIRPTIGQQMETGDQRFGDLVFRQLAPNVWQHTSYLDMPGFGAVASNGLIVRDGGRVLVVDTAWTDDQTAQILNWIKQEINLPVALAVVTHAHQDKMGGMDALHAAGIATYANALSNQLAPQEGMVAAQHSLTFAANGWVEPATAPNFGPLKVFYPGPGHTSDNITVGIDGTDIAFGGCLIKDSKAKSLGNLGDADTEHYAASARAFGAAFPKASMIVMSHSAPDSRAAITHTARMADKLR
smiles,measurement,setting,value
"Nc1cccc(-c2cc(C(=O)O)nc(C(=O)O)c2)c1 [Compound 36, 4-(3-Aminophenyl)pyridine-2,6-dicarboxylic acid]",ligand efficiency,NDM-1 [1],0.5 kcal/mol/non-H atom
same,fold improvement in inhibition compared to DPA,NDM-1 [1]; fluorescent assay,4 fold
same,Percent inhibition of MMP-2,MMP-2,some inhibition
same,Percent inhibition of MMP-12,MMP-12,some inhibition
same,Percent inhibition of HDAC-1,HDAC-1,did not show inhibition; also recorded: No inhibition
same,Percent inhibition of HDAC-6,HDAC-6,did not show inhibition; also recorded: No inhibition
same,selectivity for NDM-1 over human CAII,[2],at least 500 fold
same,Percent inhibition of hCAII,[2]; at 10 μM,did not show inhibition; also recorded: No inhibition
same,inhibition of Zn(II) metalloenzymes at higher concentrations,[3],< 50%
same,effect of exogenous Zn(II) in the assay buffer on NDM-1 inhibition,NDM-1 [4],little impact on the IC50 value
same,Zn(II) content of NDM-1 after incubation and dialysis,NDM-1 [5],no significant removal of Zn(II)
same,Zn(II) removed from NDM-1,NDM-1 [5]; ~24 μM compound,10–20%
same,quenching of intrinsic tryptophan fluorescence of NDM-1,NDM-1 [6],50–60%
same,effect on bacterial growth of compound alone,"[7]; 36 alone (100 mg/L), all E. coli and K. pneumoniae strains",no effect on growth
same,"toxicity to HEK293 cells (growth, morphology, viability)",HEK293 cells,not adversely effected; also recorded: did not exhibit cytotoxicity; also recorded: no toxicity was observed
"O=C(O)c1cccc(C(=O)O)n1 [DPA, 2,6-dipicolinic acid]",effect of exogenous Zn(II) in the assay buffer on NDM-1 inhibition,NDM-1 [4],diminishes the inhibition activity
same,Zn(II) content of NDM-1 after incubation and dialysis,NDM-1 [5],significant loss in Zn(II) content
"O=C(O)CN(CCN(CC(=O)O)CC(=O)O)CC(=O)O [EDTA, ethylenediaminetetraacetic acid]",reduction of fluorescence emission of L-tryptophan,[8],no change
"C[C@@H](O)[C@H]1C(=O)N2C(C(=O)O)=C(SCCN=CN)C[C@H]12 [Imipenem, imipenem]",MIC,"[9]; read-out: MIC, imipenem, E. coli isolate Ah8.71",16 µg/mL
same,MIC,"[9]; read-out: MIC, imipenem, E. coli isolate Ah8.73",16 µg/mL
same,MIC,"[9]; read-out: MIC, imipenem, E. coli isolate Ah8.75",16 µg/mL
same,MIC,"[9]; read-out: MIC, imipenem, E. coli isolate Ch8.68",16 µg/mL
same,MIC,"[9]; read-out: MIC, imipenem, E. coli isolate Ch8.69",4 µg/mL
same,MIC,"[9]; read-out: MIC, imipenem, E. coli isolate Ch8.70",16 µg/mL
same,MIC,"[9]; read-out: MIC, imipenem, E. coli isolate Ch8.72",16 µg/mL
same,MIC,"[10]; read-out: MIC, imipenem, K. pneumoniae isolate Cm1.62",16 µg/mL
same,MIC,"[10]; read-out: MIC, imipenem, K. pneumoniae isolate Cm1.63",8 µg/mL
same,MIC,"[10]; read-out: MIC, imipenem, K. pneumoniae isolate Pd1.48",8 µg/mL
same,MIC,"[10]; read-out: MIC, imipenem, K. pneumoniae isolate Pd1.49",4 µg/mL
same,MIC,"[10]; read-out: MIC, imipenem, K. pneumoniae isolate Pd1.50",8 µg/mL
same,MIC,"[10]; read-out: MIC, imipenem, K. pneumoniae isolate Pd1.53",8 µg/mL
same,MIC,"[10]; read-out: MIC, imipenem, K. pneumoniae isolate Pd1.54",8 µg/mL
same,MIC,"[10]; read-out: MIC, imipenem, K. pneumoniae isolate Pd1.55",8 µg/mL
same,MIC,[7]; read-out: MICs of imipenem alone,4 to 16 µg/mL
C[C@H](CS)C(=O)N1CCC[C@H]1C(=O)O [L-Captopril],Zn(II) content of NDM-1 after incubation and dialysis,NDM-1 [5],did not change
same,reduction of fluorescence emission of L-tryptophan,[8],no change

# From publication PMC5599375 (Journal of medicinal chemistry, 2017)
